The values below come from ChEMBL document CHEMBL1141146, “Androsterone 3alpha-ether-3beta-substituted and androsterone 3beta-substituted derivatives as inhibitors of type 3 17beta-hydroxysteroid dehydrogenase: chemical synthesis and structure-activity relationship” (J Med Chem, 2005).

The target of assay [1] is T1, 17-beta-hydroxysteroid dehydrogenase type 3 (Homo sapiens) (UniProt P37058).
T1 sequence (whole entry): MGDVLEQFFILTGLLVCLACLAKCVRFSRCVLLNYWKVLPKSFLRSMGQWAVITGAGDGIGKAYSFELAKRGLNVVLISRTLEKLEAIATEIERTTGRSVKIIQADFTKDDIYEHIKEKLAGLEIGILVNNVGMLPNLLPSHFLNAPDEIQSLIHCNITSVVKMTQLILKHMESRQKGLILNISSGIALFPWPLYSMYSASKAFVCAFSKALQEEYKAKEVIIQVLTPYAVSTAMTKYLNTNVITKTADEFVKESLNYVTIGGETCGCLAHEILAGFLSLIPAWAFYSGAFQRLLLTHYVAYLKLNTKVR
Briefly: Inhibition of type-3 17 beta-hydroxysteroid dehydrogenase expressed in HEK293 cells at 3 uM 37 degree C pH 7.4. Type of assay: cell-based. Summed up:
(§1)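 Human type 3 17β-HSD was transfected into HEK-293 cells by calcium phosphate. The cells were sonicated in 50 mM Na phosphate pH 7.4 with 20% glycerol and 1 mM EDTA. The 100000g microsomal pellet served as enzyme. The reaction ran at 37 °C in the same buffer with 2 mM NADPH and 0.1 μM [14C]-Δ4-dione, reading conversion to testosterone. Percent inhibition was taken at 0.3 or 3 μM inhibitor.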

For assay [2], the target named is T1, 17-beta-hydroxysteroid dehydrogenase type 3 (Homo sapiens). The experiment in a line: Inhibition of type-3 17 beta-hydroxysteroid dehydrogenase expressed in HEK293 cells at 0.3 uM 37 degree C pH 7.4. The assay is classed as cell-based. The method, boiled down:
as §1

For assay [3], the target named is T2, 17-beta-hydroxysteroid dehydrogenase type 3 (Homo sapiens, UniProt P37058).
T2 sequence (P37058 whole entry): T1 sequence (whole entry)
The experiment in a line: Inhibition of type-3 17 beta-hydroxysteroid dehydrogenase expressed in HEK293 cells at 37 degree C pH7.4. Type of assay: cell-based. Summed up:
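HEK-293 cells were transfected with human type 3 17β-HSD, and their 100000g microsomes served as enzyme. Incubation was at 37 °C in 50 mM Na phosphate pH 7.4 with 20% glycerol, 1 mM EDTA, 2 mM NADPH and 0.1 μM [14C]-Δ4-dione. Several inhibitor concentrations were tested. Percent transformation to testosterone was plotted against inhibitor concentration, and IC50 was computed from the curve.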

The target in assay [4] is T1, 17-beta-hydroxysteroid dehydrogenase type 3 (Homo sapiens). The experiment in a line: Inhibition of type-3 17 beta-hydroxysteroid dehydrogenase expressed in HEK293 cells at 3 uM 37 degree C in pH 7.4. The assay is classed as cell-based. Summed up:
as §1

For assay [5] the target is unchanged. As to conditions: HEK293, 0.3 uM.

One may read the inhibition as how much of the control response was suppressed. Higher therefore signals a response far below the control. Consider `C=CC[C@@]1(O)CC[C@@]2(C)C(CC[C@@H]3[C@@H]2CC[C@]2(C)C(=O)CC[C@@H]32)C1` (stereo not given in full), for which the inhibition was 76% in assay [1] and 31% in assay [2].
For `CCCO[C@@H]1CC[C@@]2(C)C(CC[C@@H]3[C@@H]2CC[C@]2(C)C(=O)CC[C@@H]32)C1` (stereo not given in full) the same measures were 93% and 49%.
For `CCCO[C@]1(Cc2ccccc2)CC[C@@]2(C)C(CC[C@@H]3[C@@H]2CC[C@]2(C)C(=O)CC[C@@H]32)C1` (stereo not given in full) the same measures were 87% and 60%.
For `C[C@]1(O)CC[C@@]2(C)C(CC[C@@H]3[C@@H]2CC[C@]2(C)C(=O)CC[C@@H]32)C1` (stereo not given in full) the same measures were 16% and 9%.
Consider `C[C@]12CC[C@@H](OCCCO)CC1CC[C@@H]1[C@@H]2CC[C@]2(C)C(=O)CC[C@@H]12` (stereo not given in full), for which the inhibition in assay [1] worked out at 86%; in assay [2] it was 38%.
What is called IC50 is the concentration at which inhibition is half-maximal. A higher IC50 goes with lower potency. Take `CO[C@]1(CCC2CCCCC2)CC[C@@]2(C)C(CC[C@@H]3[C@@H]2CC[C@]2(C)C(=O)CC[C@@H]32)C1` (stereo not given in full): the inhibition is 88% in assay [1] and 80% in assay [2]. For the same compound, the 50% inhibitory concentration (IC50) in assay [3] amounted to 354 nM.
For the compound `CCCCCCCCCCCC[C@@]1(O)CC[C@@]2(C)C(CC[C@@H]3[C@@H]2CC[C@]2(C)C(=O)CC[C@@H]32)C1` (stereo not given in full), the results for the inhibition in assay [1] and in assay [2] were 77% and 50%, respectively.
For the compound `CCCCCCO[C@@H]1CC[C@@]2(C)C(CC[C@@H]3[C@@H]2CC[C@]2(C)C(=O)CC[C@@H]32)C1` (stereo not given in full), the inhibition in assay [1] is 92%; in assay [2] it was 45%.
For `CCCCCCO[C@]1(Cc2ccccc2)CC[C@@]2(C)C(CC[C@@H]3[C@@H]2CC[C@]2(C)C(=O)CC[C@@H]32)C1` (stereo not given in full) the same measures were 28% and 24%.
For `C[C@]12CC[C@H](O)CC1CC[C@@H]1[C@@H]2CC[C@]2(C)C(=O)CC[C@@H]12` (stereo not given in full) the same measures were 18% and 1%.
For `C[C@]12CC[C@@]3(CCC(=O)O3)CC1CC[C@@H]1[C@@H]2CC[C@]2(C)C(=O)CC[C@@H]12` (stereo not given in full) the same measures were 53% and 9%.
As for `C[C@]12CC[C@]3(CCC(=O)O3)CC1CC[C@@H]1[C@@H]2CC[C@]2(C)C(=O)CC[C@@H]12` (stereo not given in full), the inhibition is 93% in assay [1] and 50% in assay [2].
For `C[C@]12CC[C@@](O)(Cc3ccccc3)CC1CC[C@@H]1[C@@H]2CC[C@]2(C)C(=O)CC[C@@H]12` (stereo not given in full) the same measures were 39% and 10%.
For `C[C@]12CC[C@@](O)(CCCO)CC1CC[C@@H]1[C@@H]2CC[C@]2(C)C(=O)CC[C@@H]12` (stereo not given in full) the same measures were 17% and 2%.
Take `CO[C@]1(Cc2ccccc2)CC[C@@]2(C)C(CC[C@@H]3[C@@H]2CC[C@]2(C)C(=O)CC[C@@H]32)C1` (stereo not given in full): the inhibition is 93% in assay [1] and 91% in assay [2]. In addition, the midpoint of inhibition in assay [3], the IC50, lay at 154 nM.
As for `CCCC[C@@]1(O)CC[C@@]2(C)C(CC[C@@H]3[C@@H]2CC[C@]2(C)C(=O)CC[C@@H]32)C1` (stereo not given in full), the inhibition stood at 92% in assay [1] and 88% in assay [2]. In addition, the IC50 in assay [3] turned out to be 116 nM.
On to `C=CC[C@]1(O)CC[C@@]2(C)C(CC[C@@H]3[C@@H]2CC[C@]2(C)C(=O)CC[C@@H]32)C1` (stereo not given in full), for which the values for the inhibition in assay [1] and in assay [2] were 36% and 14%, respectively.
On to `C[C@]12CC[C@@](O)(c3ccccc3)CC1CC[C@@H]1[C@@H]2CC[C@]2(C)C(=O)CC[C@@H]12` (stereo not given in full), for which the inhibition in assay [1] is 39%; in assay [2] it was 7%.
For `CO[C@@H]1CC[C@@]2(C)C(CC[C@@H]3[C@@H]2CC[C@]2(C)C(=O)CC[C@@H]32)C1` (stereo not given in full) the same measures were 94% and 83%.
With `C[C@]12CC[C@](O)(CCCO)CC1CC[C@@H]1[C@@H]2CC[C@]2(C)C(=O)CC[C@@H]12` (stereo not given in full), the inhibition in assay [1] was 74%; in assay [2] it was 17%.
`C[C@]12CC[C@](O)(CCCc3ccccc3)CC1CC[C@@H]1[C@@H]2CC[C@]2(C)C(=O)CC[C@@H]12` (stereo not given in full): the inhibition came out at 97% in assay [4] and 93% in assay [2].
Regarding `CCO[C@@H]1CC[C@@]2(C)C(CC[C@@H]3[C@@H]2CC[C@]2(C)C(=O)CC[C@@H]32)C1` (stereo not given in full), the inhibition in assay [1] was 95%; in assay [2], 69%.
For `C[C@]12CC[C@@H](OCCCBr)CC1CC[C@@H]1[C@@H]2CC[C@]2(C)C(=O)CC[C@@H]12` (stereo not given in full) the same measures were 93% and 56%.
Regarding `C[C@]12CCC3(CCCO3)CC1CC[C@@H]1[C@@H]2CC[C@]2(C)C(=O)CC[C@@H]12` (stereo not given in full), the inhibition in assay [1] worked out at 94%; in assay [2], 3%.
As for `C[C@]12CC[C@@H](OCCC(=O)O)CC1CC[C@@H]1[C@@H]2CC[C@]2(C)C(=O)CC[C@@H]12` (stereo not given in full), the inhibition in assay [1] stood at 48%; in assay [2], 7%.
As for `CC(C)(C)[C@@]1(O)CC[C@@]2(C)C(CC[C@@H]3[C@@H]2CC[C@]2(C)C(=O)CC[C@@H]32)C1` (stereo not given in full), the figures for the inhibition in assay [5] and in assay [1] were 89% and 93%, respectively. The compound further yielded a half-maximal inhibitory concentration (IC50) in assay [3] of 142 nM.
In the case of `C=CCO[C@@H]1CC[C@@]2(C)C(CC[C@@H]3[C@@H]2CC[C@]2(C)C(=O)CC[C@@H]32)C1` (stereo not given in full), the inhibition was determined as 95% in assay [1] and 73% in assay [2].
For `C=C[C@@]1(O)CC[C@@]2(C)C(CC[C@@H]3[C@@H]2CC[C@]2(C)C(=O)CC[C@@H]32)C1` (stereo not given in full) the same measures were 94% and 77%.
For `CC(O)CO[C@@H]1CC[C@@]2(C)C(CC[C@@H]3[C@@H]2CC[C@]2(C)C(=O)CC[C@@H]32)C1` (stereo not given in full) the same measures were 89% and 40%.
On to `CO[C@]1(CCc2ccccc2)CC[C@@]2(C)C(CC[C@@H]3[C@@H]2CC[C@]2(C)C(=O)CC[C@@H]32)C1` (stereo not given in full), for which the inhibition in assay [1] is 95%; in assay [2] it was 61%. In assay [3], this compound yielded a concentration for half-maximal inhibition (IC50) of 73 nM.
For `CCO[C@]1(Cc2ccccc2)CC[C@@]2(C)C(CC[C@@H]3[C@@H]2CC[C@]2(C)C(=O)CC[C@@H]32)C1` (stereo not given in full) the same measures were 92%, 80% and 352 nM.
Take `CCC[C@]1(O)CC[C@@]2(C)C(CC[C@@H]3[C@@H]2CC[C@]2(C)C(=O)CC[C@@H]32)C1` (stereo not given in full): the results for the inhibition in assay [1] and in assay [2] were 33% and 9%, respectively.
